In ChEMBL document CHEMBL1157684, “2-Thienyl-4-furyl-6-aryl pyridine derivatives: synthesis, topoisomerase I and II inhibitory activity, cytotoxicity, and structure-activity relationship study” (Bioorg Med Chem, 2010) one finds IC50 and inhibition data, which are given here for ten compounds.

One assay deals with MCF7. The assay can be described thus: Cytotoxicity against human MCF7 cells after 4 days by ELISA reader assay. It counts as functional, cell-based. The settings on record: MCF7, 96 h. An outline of the steps: (§1)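 Cells grown per supplier, seeded at 2–4 × 10⁴ per well, left overnight in medium with 10% FBS at 37 °C under 5% CO₂, then exposed to compounds. WST (cell counting kit-8) reagent added for a further 4 h, absorbance read at 450 nm. IC50 from four-parameter logistic fit; mean ± S.D. of three experiments, each in triplicate.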

Assay [1] has as its target DNA topoisomerase 2-alpha (Homo sapiens) (UniProt P11388). Description: Inhibition of human DNA topoisomerase 2alpha-mediated relaxation of supercoiled pBR322 DNA at 100 uM after 30 mins by agarose gel electrophoresis. The gist of the method: (§2)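 Human topo IIα (1 unit) with 200 ng supercoiled pBR322, 30 min at 30 °C in 10 mM Tris–HCl pH 7.9, 50 mM NaCl, 50 mM KCl, 5 mM MgCl2, 1 mM EDTA, 1 mM ATP plus BSA. Products run on 1% agarose in TAE at 25 V for 4 h, ethidium-stained, supercoiled DNA quantified under UV.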

Another assay relates to HeLa. Description: Cytotoxicity against human HeLa cells after 4 days by ELISA reader assay. The class given is functional, cell-based. The settings on record: 96 h. An outline of the steps: as §1
The target in assay [2] is DNA topoisomerase 2-alpha (Homo sapiens) (UniProt P11388). The assay can be described thus: Inhibition of human DNA topoisomerase 2alpha-mediated relaxation of supercoiled pBR322 DNA at 20 uM after 30 mins by agarose gel electrophoresis. The gist of the method:
as §2

A further assay has as its system K562. Description: Cytotoxicity against human K562 cells after 4 days by ELISA reader assay. It counts as functional, cell-based. The settings on record: K562, 96 h. The gist of the method:
as §1

The target of assay [3] is T1, DNA topoisomerase 1 (Homo sapiens) (UniProt P11387).
T1 sequence (whole entry): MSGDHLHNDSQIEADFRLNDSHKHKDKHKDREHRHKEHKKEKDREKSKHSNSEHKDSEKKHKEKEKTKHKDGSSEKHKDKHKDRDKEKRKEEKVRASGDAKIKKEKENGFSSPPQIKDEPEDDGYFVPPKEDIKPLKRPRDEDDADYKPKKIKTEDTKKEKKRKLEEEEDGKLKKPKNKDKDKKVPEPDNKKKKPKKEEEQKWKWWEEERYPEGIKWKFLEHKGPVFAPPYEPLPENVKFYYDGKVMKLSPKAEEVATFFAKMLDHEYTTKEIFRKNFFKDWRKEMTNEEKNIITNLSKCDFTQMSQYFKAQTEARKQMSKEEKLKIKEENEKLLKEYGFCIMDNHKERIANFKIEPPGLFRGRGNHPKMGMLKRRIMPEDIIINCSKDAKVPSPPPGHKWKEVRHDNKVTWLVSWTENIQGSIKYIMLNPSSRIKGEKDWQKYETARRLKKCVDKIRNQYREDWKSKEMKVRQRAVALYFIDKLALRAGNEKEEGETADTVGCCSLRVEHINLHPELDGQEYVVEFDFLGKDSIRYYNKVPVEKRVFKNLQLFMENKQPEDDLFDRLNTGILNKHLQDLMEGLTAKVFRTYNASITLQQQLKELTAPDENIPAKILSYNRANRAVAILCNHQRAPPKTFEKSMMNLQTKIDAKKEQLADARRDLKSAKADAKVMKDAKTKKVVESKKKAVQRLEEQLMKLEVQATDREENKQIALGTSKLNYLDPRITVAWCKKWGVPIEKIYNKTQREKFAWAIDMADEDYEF
Description: Inhibition of human recombinant DNA topoisomerase 1-mediated relaxation of supercoiled pBR322 DNA at 20 uM after 30 mins by agarose gel electrophoresis. An outline of the steps: (§3)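 Recombinant human topo I (0.4 units) with 100 ng supercoiled pBR322, 30 min at 37 °C in 10 mM Tris–HCl pH 7.9, 150 mM NaCl, 0.1% BSA, 1 mM spermidine, 5% glycerol. Compounds from 20 mM DMSO stock. Products run on 1% agarose in TAE, 15 V for 7 h, ethidium-stained, bands quantified under UV.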

The next assay deals with DU-145. The assay can be described thus: Cytotoxicity against human DU145 cells after 4 days by ELISA reader assay. The class given is functional, cell-based. The settings on record: DU-145, 96 h. The gist of the method:
as §1

Assay [4] deals with T1, DNA topoisomerase 1 (Homo sapiens). The assay can be described thus: Inhibition of human recombinant DNA topoisomerase 1-mediated relaxation of supercoiled pBR322 DNA at 100 uM after 30 mins by agarose gel electrophoresis. The gist of the method: as §3
In a further assay the test system is HCT-15. Description: Cytotoxicity against human HCT15 cells after 4 days by ELISA reader assay. The class given is functional, cell-based. The settings on record: HCT-15, 96 h. The gist of the method:
as §1

The structures appear in SMILES notation. pIC50: −log10 of the molar value. Where a name gives a salt, the structure may show the parent alone. Active and inactive are the calls of the source. The calls are words filed in the database; no cut-off is given here.

Sequence of DNA topoisomerase 2-alpha (Homo sapiens) (P11388 whole entry): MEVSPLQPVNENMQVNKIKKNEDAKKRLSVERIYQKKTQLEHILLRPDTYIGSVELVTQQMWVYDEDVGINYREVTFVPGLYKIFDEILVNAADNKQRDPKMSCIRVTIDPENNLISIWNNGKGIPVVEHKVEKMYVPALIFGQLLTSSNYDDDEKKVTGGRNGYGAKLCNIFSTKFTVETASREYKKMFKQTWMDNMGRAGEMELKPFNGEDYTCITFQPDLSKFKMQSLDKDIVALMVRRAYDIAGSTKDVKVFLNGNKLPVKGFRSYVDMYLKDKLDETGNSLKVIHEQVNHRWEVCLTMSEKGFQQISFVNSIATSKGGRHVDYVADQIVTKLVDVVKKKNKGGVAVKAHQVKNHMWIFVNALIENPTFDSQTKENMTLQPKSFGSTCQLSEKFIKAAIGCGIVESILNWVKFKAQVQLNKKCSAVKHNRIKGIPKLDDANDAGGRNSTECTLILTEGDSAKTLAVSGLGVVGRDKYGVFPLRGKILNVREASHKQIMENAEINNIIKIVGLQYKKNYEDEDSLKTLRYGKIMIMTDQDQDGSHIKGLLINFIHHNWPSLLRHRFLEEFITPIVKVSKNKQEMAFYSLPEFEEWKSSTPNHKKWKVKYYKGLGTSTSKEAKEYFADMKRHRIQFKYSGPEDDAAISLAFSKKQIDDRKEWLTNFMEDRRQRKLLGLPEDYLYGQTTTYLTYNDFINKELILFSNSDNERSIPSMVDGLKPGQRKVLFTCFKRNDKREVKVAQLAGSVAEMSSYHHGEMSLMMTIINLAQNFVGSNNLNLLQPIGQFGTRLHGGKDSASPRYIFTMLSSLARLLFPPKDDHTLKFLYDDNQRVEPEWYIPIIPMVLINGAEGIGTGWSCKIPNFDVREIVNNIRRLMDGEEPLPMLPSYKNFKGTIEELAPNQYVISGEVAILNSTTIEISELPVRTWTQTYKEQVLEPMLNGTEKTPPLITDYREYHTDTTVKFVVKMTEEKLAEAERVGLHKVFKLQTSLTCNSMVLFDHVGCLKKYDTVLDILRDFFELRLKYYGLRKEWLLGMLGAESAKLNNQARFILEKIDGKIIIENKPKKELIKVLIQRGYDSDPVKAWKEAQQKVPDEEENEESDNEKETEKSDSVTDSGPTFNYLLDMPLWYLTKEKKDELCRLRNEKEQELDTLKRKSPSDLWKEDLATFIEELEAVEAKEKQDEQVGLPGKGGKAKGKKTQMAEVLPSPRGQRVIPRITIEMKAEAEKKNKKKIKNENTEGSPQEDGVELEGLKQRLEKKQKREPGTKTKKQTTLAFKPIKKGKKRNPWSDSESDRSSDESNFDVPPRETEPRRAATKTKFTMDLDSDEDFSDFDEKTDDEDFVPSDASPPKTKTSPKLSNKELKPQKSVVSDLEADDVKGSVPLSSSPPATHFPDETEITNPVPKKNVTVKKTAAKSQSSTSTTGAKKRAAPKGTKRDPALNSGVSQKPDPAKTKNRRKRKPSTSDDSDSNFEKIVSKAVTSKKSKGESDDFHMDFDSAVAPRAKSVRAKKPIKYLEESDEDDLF

With `Cc1ccsc1-c1cc(-c2ccco2)cc(-c2ccc(Cl)cc2)n1`, the pIC50 (in general, −log10 of the IC50, conventionally taken in molar units) in the assay with MCF7 was 6.05; in the assay on HeLa, 4.61; with K562, 4.68; in the assay on DU-145 it was 4.57; in the assay with HCT-15, 6.15. In addition, the inhibition (as a rule, how much of the control response was suppressed) came out at 56.3% in [1], 17.8% in assay [2] and 1% in assay [4]. Also, the inhibition result in assay [3] was “inactive”.
As to `Clc1cccc(-c2cc(-c3ccc(Cl)o3)cc(-c3ccc(Cl)s3)n2)c1`, the pIC50 in the assay with MCF7 is 4.82; in the assay on HeLa, 4.60; with K562 it was 4.71; in the assay with DU-145, 4.67; with HCT-15 it was < 4.30. Besides, the inhibition in assay [1] is 53.8%; in assay [2], 40.7%; in assay [4] it was 13.3%. In assay [3], the inhibition result was “inactive”.
As to `Clc1ccc(-c2cc(-c3ccoc3)cc(-c3ccccc3Cl)n2)s1`, the pIC50 is 5.13 in the assay with MCF7; 4.72 in the assay on HeLa; 4.80 in the assay on K562; 4.78 in the assay with DU-145; 5.96 with HCT-15. Moreover, the figures for the inhibition in assay [1], in assay [2] and in [4] were 49.5%, 37.6% and 0%, respectively. For the same compound, the inhibition entry in assay [3] was “inactive”.
Turning to `Cc1ccsc1-c1cc(-c2ccoc2)cc(-c2ccc(Cl)cc2)n1`, the pIC50 in the assay with MCF7 is 4.69; in the assay on HeLa, 4.76; with K562, 4.71; in the assay on DU-145 it was 4.70; with HCT-15, 5.52. Besides, the inhibition was determined as 33.8% in assay [1], 8.1% in assay [2], 10.6% in assay [3] and 85.9% in [4].
On to `Cc1ccsc1-c1cc(-c2ccc(Cl)o2)cc(-c2cccc(Cl)c2)n1`, for which the pIC50 was 4.73 in the assay with MCF7; 4.61 in the assay on HeLa; 4.87 in the assay with K562; 4.69 in the assay with DU-145; 4.58 in the assay on HCT-15. For the same compound, the values for the inhibition in [1], in assay [2] and in assay [4] were 51.5%, 35.7% and 5.9%, respectively. For the same compound, the inhibition entry in [3] is “inactive”.
With `Cc1ccc(-c2cc(-c3ccoc3)cc(-c3ccc(Cl)s3)n2)o1`, the pIC50 in the assay with MCF7 is 5.72; with HeLa, 4.58; in the assay on K562, 4.90; in the assay on DU-145 it was 4.48; in the assay with HCT-15 it was 6.10. Further, the inhibition in assay [1] stood at 60.5%; in assay [2], 54%; in assay [4] it was 13.2%. Further, the inhibition entry in [3] was “inactive”.
As for `Clc1ccc(-c2cc(-c3ccco3)cc(-c3ccc(Cl)s3)n2)cc1`, the pIC50 is 5.82 in the assay on MCF7; 4.77 in the assay on HeLa; 4.98 with K562; 4.83 in the assay on DU-145; 5.97 in the assay on HCT-15. Further, the inhibition was 53.3% in assay [1], 48.4% in [2], 42.9% in assay [3] and 53.1% in assay [4].
With `CC[C@@]1(O)C(=O)OCc2c1cc1n(c2=O)Cc2cc3ccccc3nc2-1` [CAMPTOTHECIN], the pIC50 with MCF7 was 7.22; with DU-145, 6.18; in the assay on HCT-15, 6.12.
Take `COc1cc([C@@H]2c3cc4c(cc3[C@@H](O[C@@H]3O[C@@H]5CO[C@@H](C)O[C@H]5[C@H](O)[C@H]3O)[C@H]3COC(=O)[C@H]23)OCO4)cc(OC)c1O` [ETOPOSIDE]: the pIC50 in the assay with MCF7 is 5.72; with HeLa, 5.89; with K562, 5.62; with DU-145, 5.89; in the assay on HCT-15, 5.96. For the same compound, the inhibition in assay [2] came to 28.9%.
Regarding `COc1cccc2c1C(=O)c1c(O)c3c(c(O)c1C2=O)C[C@@](O)(C(=O)CO)C[C@@H]3O[C@H]1C[C@H](N)[C@H](O)[C@H](C)O1` [DOXORUBICIN HYDROCHLORIDE], the results for the pIC50 in the assay with K562, in the assay with DU-145 and in the assay on HCT-15 were 5.60, 5.82 and 5.67, respectively.
